≈ marks a conversion by molar mass, not a printed value. Calls of active or inactive are those of the source. The rule behind the calls is not given here.
Columns and labels:
[1] = test system: Acinetobacter baumannii; test: Antimicrobial activity against Acinetobacter baumannii MRS after 18 to 24 hrs in aerobic condition by two-fold serial dilutions method; assay type: functional
Procedure, shortened: (§1)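 Colonies grown overnight (~16 h) in Mueller-Hinton broth at 37 °C, 200 rpm, diluted 1/100 and grown to log phase (OD600 ~0.6), then diluted to ~10^5 bacteria/mL. Exposed to 0 to 500 µM in 1:2 series (0.2% DMSO final control), aerobic, 37 °C, 18–24 h. OD600 read; MIC = lowest concentration without visible growth; n = 3.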

[2] = test system: Clostridium botulinum; test: Antimicrobial activity against Clostridium botulinum after 18 to 24 hrs in anaerobic condition by two-fold serial dilutions method; assay type: functional
[3] = test system: Klebsiella pneumoniae; test: Antimicrobial activity against Klebsiella pneumoniae after 18 to 24 hrs in aerobic condition by two-fold serial dilutions method; assay type: functional; procedure, shortened: as §1
[4] = test system: Streptococcus thermophilus; test: Bactericidal activity against Streptococcus thermophilus in anaerobic condition; assay type: functional, organism-based
Procedure, shortened: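 S. thermophilus grown in BHI and brought to log phase (OD600 ~0.6). It is diluted to ~10^5 bacteria/mL and exposed to two-fold serial dilutions (0–500 µM, 0.2% DMSO final) at 37 °C in an anaerobic cabinet for 18–24 h. MIC read by OD600 as the lowest concentration with no visible growth. The MBC is the concentration where ≤1 colony grew after streaking 10 µL of no-growth wells on agar. Triplicate.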

[5] = test system: Blautia producta; test: Bactericidal activity against Clostridium coccoides in anaerobic condition; assay type: functional, organism-based
Procedure, shortened: (§2)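 From the MIC plates, 10 µL from each well without growth was streaked onto agar suited to the organism and incubated under that organism's growth conditions. Colonies were then counted; MBC = lowest concentration allowing ≤1 colony, i.e. killing 99.9% of bacteria.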

[6] = test system: Candida albicans; test: Fungicidal activity against Candida albicans; assay type: functional, organism-based
Procedure, shortened: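 C. albicans in RPMI buffered with 0.165 M MOPS (pH 7.0). Two-fold serial dilutions from 0 to 500 µM, 0.2% DMSO final. Plates incubated at 35 °C for 24 h; OD600 read, MIC taken as the lowest concentration with no visible growth. Fungicidal concentration defined by ≤1 colony after streaking 10 µL of no-growth wells on agar. n = 3.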

[7] = test system: Clostridium perfringens; test: Induction of cell membrane permeability in Clostridium perfringens assessed as membrane integrity after 240 mins in anaerobic condition by propidium iodide staining-based assay relative to control; assay type: functional
Procedure, shortened: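 Log-phase bacteria resuspended in PBS at about 10^9/mL with propidium iodide 60 µM final, mixed 1:1 with two-fold serial dilutions of compound. Fluorescence (ex 530/em 590 nm) recorded over 240 min at 37 °C anaerobically. Normalised to CTAB 300 µM or nisin at 5× MIC (100% permeabilization); DMSO as vehicle. Triplicate.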

[8] = test system: Vibrio alginolyticus; test: Antimicrobial activity against Vibrio alginolyticus after 18 to 24 hrs in aerobic condition by two-fold serial dilutions method; assay type: functional; procedure, shortened: as §1
[9] = test system: Bacillus subtilis; test: Bactericidal activity against Bacillus subtilis in aerobic condition; assay type: functional, organism-based; procedure, shortened: as §2
[10] = test system: Aspergillus ochraceus; test: Antifungal activity against Aspergillus ochraceus after 2 to 5 days by two-fold serial dilutions method; assay type: functional
Procedure, shortened: (§3)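 Broth two-fold serial dilution MIC, 0 to 500 µM (1:2 steps), from 200 mM DMSO stocks; 0.2% DMSO final as vehicle control. Inoculum about 10^5 cells/mL. Strains maintained on potato dextrose agar and in RPMI medium. Plates held at room temperature for 2 to 5 days, OD600 read; MIC = lowest concentration preventing visible growth; independent triplicate.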

[11] = test system: Aspergillus flavus; test: Fungicidal activity against Aspergillus flavus; assay type: functional, organism-based
Procedure, shortened: (§4)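 Filamentous fungi grown on potato dextrose agar and tested in RPMI medium with two-fold serial dilutions (0–500 µM, 0.2% DMSO final). Plates held at room temperature for 2 to 5 days, then OD600 read; MIC taken as the lowest concentration with no visible growth. The fungicidal endpoint is ≤1 colony after streaking 10 µL of no-growth wells on agar. n = 3.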

[12] = test system: Fusarium verticillioides; test: Fungicidal activity against Fusarium verticillioides; assay type: functional, organism-based; procedure, shortened: as §4
[13] = test system: Blautia producta; test: Antimicrobial activity against Clostridium coccoides after 18 to 24 hrs in anaerobic condition by two-fold serial dilutions method; assay type: functional
Procedure, shortened: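 Precultures in BHI broth at 37 °C in an anaerobic cabinet, grown to log phase (OD600 ~0.6), then seeded at ~10^5 bacteria/mL. Two-fold dilutions from 0 to 500 µM, 0.2% DMSO final as control. Plates incubated anaerobically at 37 °C for 18–24 h, OD600 read; MIC = lowest concentration giving no visible growth; independent triplicate.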

[14] = test system: Staphylococcus aureus; test: Antimicrobial activity against methicillin-resistant Staphylococcus aureus after 18 to 24 hrs in aerobic condition by two-fold serial dilutions method; assay type: functional
Procedure, shortened: (§5)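 Strains grown on LB at 37 °C aerobically, then in Mueller-Hinton broth overnight at 200 rpm and brought to log phase (OD600 ~0.6). About 10^5 bacteria/mL exposed to two-fold serial dilutions 0–500 µM, DMSO 0.2% final as control. Aerobic incubation at 37 °C for 18–24 h; OD600 read; MIC = lowest concentration inhibiting visible growth. n = 3.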

[15] = test system: IMR-90; test: Cytotoxicity against human IMR90 cells assessed as reduction in cell viability after 48 hrs by Resazurin dye-based assay; conditions: for IC50: Homo sapiens, IMR-90, 48 h; for Activity: human, imr-90, 48 h
Procedure, shortened: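 Normal human lung epithelial (BEAS-2B) and lung fibroblast (IMR-90) cells were grown in DMEM with 10% FCS. Cells were seeded at ~10^4/well, grown to confluence (48–72 h), then exposed to increasing concentrations for 48 h at 37 °C, 5% CO2, with 0.2% DMSO as control. Resazurin was added for 4 h and fluorescence read at 530/590 nm. Viability was normalized to DMSO wells and IC50 calculated.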

[16] = test system: Penicillium verrucosum; test: Antifungal activity against Penicillium verrucosum after 2 to 5 days by two-fold serial dilutions method; assay type: functional; procedure, shortened: as §3
[17] = test system: Mycolicibacterium smegmatis; test: Bactericidal activity against Mycobacterium smegmatis in anaerobic condition; assay type: functional, organism-based; procedure, shortened: as §2
[18] = test system: Arthrobacter gandavensis; test: Antimicrobial activity against Arthrobacter gandavensis after 18 to 24 hrs in aerobic condition by two-fold serial dilutions method; assay type: functional; procedure, shortened: as §1
[19] = test system: Escherichia coli; test: Bactericidal activity against Escherichia coli […] K88 in aerobic condition; assay type: functional, organism-based
[20] = test system: Bacillus subtilis; test: Bactericidal activity against Nisin-resistant Bacillus subtilis in aerobic condition; assay type: functional, organism-based
[21] = test system: Aspergillus flavus; test: Antifungal activity against Aspergillus flavus after 2 to 5 days by two-fold serial dilutions method; assay type: functional; procedure, shortened: as §3
[22] = test system: Fusarium oxysporum; test: Antifungal activity against Fusarium oxysporum after 2 to 5 days by two-fold serial dilutions method; assay type: functional; procedure, shortened: as §3
[23] = test system: Escherichia coli; test: Antimicrobial activity against Escherichia coli […] K88 after 18 to 24 hrs in aerobic condition by two-fold serial dilutions method; assay type: functional; procedure, shortened: as §5
[24] = test system: Vibrio diabolicus; test: Bactericidal activity against Vibrio diabolicus in aerobic condition; assay type: functional, organism-based
Procedure, shortened: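 MH broth; log-phase bacteria (OD600 ~0.6) diluted to ~10^5 bacteria/mL and exposed to two-fold serial dilutions (0–500 µM; 0.2% DMSO final as vehicle control) at 37 °C, aerobic, 18–24 h. MIC is the lowest concentration preventing visible growth (OD600). MBC is found by streaking 10 µL from no-growth wells onto agar; the MBC is the concentration where ≤1 colony grew. n = 3.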

[25] = test system: Vibrio diabolicus; test: Antimicrobial activity against Vibrio diabolicus after 18 to 24 hrs in aerobic condition by two-fold serial dilutions method; assay type: functional; procedure, shortened: as §1

SMILES: O=C1/C(=C/c2ccccc2)Oc2cc(O)cc(O)c21
- MIC [1]: > 500 µM
- MIC [2]: 500 µM (≈ 127 µg/mL)
- MIC [3]: > 500 µM
- Activity [4]: Active
- Activity [5]: Active
- Activity [6]: Active
- Activity [7]: inactive
- MIC [8]: 31.2 µM (≈ 7.95 µg/mL)
- Activity [9]: Active
- MIC [10]: > 500 µM
- Activity [11]: Active
- Activity [12]: Active
- MIC [13]: 500 µM (≈ 127 µg/mL)
- MIC [14]: 15.6 to 31.2 µM (≈ 3.97 to 7.95 µg/mL)
- IC50 [15]: 250 µM
- Activity [15]: Dose-dependent effect
- MIC [16]: > 500 µM
- Activity [17]: Active
- MIC [18]: 31.2 µM (≈ 7.95 µg/mL)
- Activity [19]: Active
- Activity [20]: Active
- MIC [21]: > 500 µM
- MIC [22]: > 500 µM
- MIC [23]: > 500 µM
- Activity [24]: Active
- MIC [25]: > 500 µM

SMILES: COc1cc(/C=C2\Oc3cc(O)cc(O)c3C2=O)ccc1OCc1ccccc1
- MIC [1]: > 500 µM
- MIC [2]: 62.5 µM (≈ 24.4 µg/mL)
- MIC [3]: > 500 µM
- Activity [4]: Active
- Activity [5]: Active
- Activity [6]: Active
- Activity [7]: 30%
- MIC [8]: 3.9 µM (≈ 1.52 µg/mL)
- Activity [9]: Active
- MIC [10]: > 500 µM
- Activity [11]: Active
- Activity [12]: Active
- MIC [13]: 250 µM (≈ 97.6 µg/mL)
- MIC [14]: 15.6 µM (≈ 6.09 µg/mL)
- IC50 [15]: 340 µM
- Activity [15]: Dose-dependent effect
- MIC [16]: > 500 µM
- Activity [17]: Active
- MIC [18]: 31.2 µM (≈ 12.2 µg/mL)
- Activity [19]: Active
- Activity [20]: Active
- MIC [21]: > 500 µM
- MIC [22]: > 500 µM
- MIC [23]: > 500 µM
- Activity [24]: Active
- MIC [25]: > 500 µM

SMILES: O=C1/C(=C/c2ccc(F)cc2)Oc2cc(O)cc(O)c21
- MIC [1]: > 500 µM
- MIC [2]: 500 µM (≈ 136 µg/mL)
- MIC [3]: > 500 µM
- Activity [4]: Active
- Activity [5]: Active
- Activity [6]: Active
- Activity [7]: inactive
- MIC [8]: 125 µM (≈ 34 µg/mL)
- Activity [9]: Active
- MIC [10]: > 500 µM
- Activity [11]: Active
- Activity [12]: Active
- MIC [13]: > 500 µM
- MIC [14]: 7.8 to 15.6 µM (≈ 2.12 to 4.25 µg/mL)
- IC50 [15]: 620 µM
- Activity [15]: Dose-dependent effect
- MIC [16]: > 500 µM
- Activity [17]: Active
- MIC [18]: 15.6 µM (≈ 4.25 µg/mL)
- Activity [19]: Active
- Activity [20]: Active
- MIC [21]: > 500 µM
- MIC [22]: > 500 µM
- MIC [23]: > 500 µM
- Activity [24]: Active
- MIC [25]: > 500 µM

— ChEMBL document CHEMBL4400513, “Aurone derivatives as promising antibacterial agents against resistant Gram-positive pathogens” (Eur J Med Chem, 2019)
